Test results taken from ChEMBL document CHEMBL1140318, “Potent androgen antagonists based on carborane as a hydrophobic core structure” (J Med Chem, 2005).

Target: Androgen receptor (Homo sapiens) (UniProt P10275)
Assay: Percent displacement of [3H]DHT binding to human androgen receptor expressed in Escherichia coli strain HB-101 at 10 uM
In short: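 GST-hAR ligand-binding domain expressed in E. coli HB-101 (1 mM IPTG, 27 °C, 4.5 h); crude sonicate diluted to 0.3-0.5 mg/mL protein (20 mM Tris-HCl pH 8.0, 0.3 M KCl, 1 mM EDTA). Incubated 15 h at 4 °C in dark with 4 nM [3H]DHT and 1 μM triamcinolone acetonide (final). Nonspecific binding measured with 200-fold unlabeled DHT. Dextran/γ-globulin-charcoal separation, supernatant scintillation-counted.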

Chain of UniProt P10275 (P10275 whole entry): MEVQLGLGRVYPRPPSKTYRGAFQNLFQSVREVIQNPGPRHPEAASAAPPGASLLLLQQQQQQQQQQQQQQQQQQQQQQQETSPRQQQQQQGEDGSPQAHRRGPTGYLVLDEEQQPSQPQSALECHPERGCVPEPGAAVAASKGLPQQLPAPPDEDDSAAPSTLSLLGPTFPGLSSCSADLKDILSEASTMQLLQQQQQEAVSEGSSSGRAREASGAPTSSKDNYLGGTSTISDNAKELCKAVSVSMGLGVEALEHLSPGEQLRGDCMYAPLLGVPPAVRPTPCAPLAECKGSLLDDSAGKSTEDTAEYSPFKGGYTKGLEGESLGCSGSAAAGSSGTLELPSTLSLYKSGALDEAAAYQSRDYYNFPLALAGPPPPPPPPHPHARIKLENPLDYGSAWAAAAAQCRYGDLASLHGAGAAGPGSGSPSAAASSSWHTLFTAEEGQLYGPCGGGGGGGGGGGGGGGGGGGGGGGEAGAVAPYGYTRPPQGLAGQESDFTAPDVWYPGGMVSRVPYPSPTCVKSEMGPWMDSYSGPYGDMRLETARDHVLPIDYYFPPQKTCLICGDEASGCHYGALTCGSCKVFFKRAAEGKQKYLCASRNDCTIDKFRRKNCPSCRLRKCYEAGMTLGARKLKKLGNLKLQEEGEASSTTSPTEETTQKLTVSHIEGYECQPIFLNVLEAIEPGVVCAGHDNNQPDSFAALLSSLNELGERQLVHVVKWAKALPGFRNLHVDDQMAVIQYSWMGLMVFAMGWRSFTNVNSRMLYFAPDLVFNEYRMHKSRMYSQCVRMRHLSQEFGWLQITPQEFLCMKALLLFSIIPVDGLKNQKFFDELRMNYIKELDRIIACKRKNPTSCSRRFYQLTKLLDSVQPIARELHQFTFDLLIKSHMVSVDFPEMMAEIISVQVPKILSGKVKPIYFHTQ

| Binding affinity [%] | Substance |
| --- | --- |
| 63 | 1-(2-Hydroxyethyl)-12-(3-nitrophenyl)-1,12-dicarbacloso-dodecaborane |
| 39 | 1-(3-Hydroxypropyl)-12-(3-nitrophenyl)-1,12-dicarbacloso-dodecaborane |
| 36 | 1-(3-Nitrophenyl)-1,12-dicarba-closo-dodecaborane |
| 35 | 1-(3-Nitrophenyl)-1,12-dicarba-closo-dodecaborane-1-carboxylic Acid |
| 20 | 1-(4-Hydroxybutyl)-12-(3-nitrophenyl)-1,12-dicarbacloso-dodecaborane |
| 29 | 1-(4-Nitrophenyl)-1,12-dicarba-closo-dodecaborane |
| 66 | 1-Hydroxy-12-(3-cyanophenyl)-1,12-dicarba-closo-dodecaborane |
| 75 | 1-Hydroxy-12-(3-nitrophenyl)-1,12-dicarba-closo-dodecaborane |
| 50 | 1-Hydroxy-12-(4-cyanophenyl)-1,12-dicarba-closo-dodecaborane |
| 53 | 1-Hydroxy-12-(4-nitrophenyl)-1,12-dicarba-closo-dodecaborane |
| 54 | 1-Hydroxymethyl-7-(3-nitrophenyl)-1,7-dicarba-closododecaborane |
| 60 | 1-Hydroxymethyl-7-(4-nitrophenyl)-1,7-dicarba-closododecaborane |
| 95 | 1-Hydroxymethyl-12-(3-cyanophenyl)-1,12-dicarbacloso-dodecaborane |
| 97 | 1-Hydroxymethyl-12-(3-nitrophenyl)-1,12-dicarba-closododecaborane |
| 54 | 1-Hydroxymethyl-12-(4-cyanophenyl)-1,12-dicarbacloso-dodecaborane |
| 55 | 1-Hydroxymethyl-12-(4-nitrophenyl)-1,12-dicarba-closodod caborane |
| 18 | 1-Methoxycarbonyl-12-(3-nitrophenyl)-1,12-dicarbacloso-dodecaborane |
